Eleven compounds from ChEMBL document CHEMBL5543089, “Discovery of a novel, highly potent EZH2 PROTAC degrader for targeting non-canonical oncogenic functions of EZH2” (Eur J Med Chem, 2024) can be followed below.

Activity calls are given as the source filed them. The calls are words filed in the database; no cut-off is given here. Where only a bound is given, the exact number is not on record here.

The subject of experiment [1] is MDA-MB-468. The experiment is described as follows: Anti-proliferative activity against human MDA-MB-468 cells assessed as cell growth inhibition measured after 5 days incubation by CCK-8 assay. The class given is functional, cell-based. The following applies: MDA-MB-468, 120 h. In outline: (§1)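 Cells plated at 3,000–10,000 per well and exposed to serial dilutions for 5 days at 37 °C. CCK-8 (1x) was added for 2–4 h, with absorbance read at 450 nm against a 690 nm reference. IC50 was taken from curve fits. Leukemia lines were grown in RPMI-1640, K562 in IMDM and MDA-MB-468 in DMEM, all with 10 % FBS. Values are means ± SD of two biological experiments (three for BT549 and MDA-MB-468).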
In general terms: Tetrazolium assays rely on reduction of a dye to a coloured formazan, in cell work by metabolically active cells.

For experiment [2], the system named is BT-549. The experiment can be described thus: Anti-proliferative activity against human BT-549 cells assessed as cell growth inhibition measured after 5 days incubation by CCK-8 assay. The class given is functional, cell-based. The settings on record: BT-549, 120 h. An outline of the steps: as §1
Experiment [3] deals with RS4-11. The experiment can be described thus: Anti-proliferative activity against human RS4-11 cells assessed as cell viability measured after 5 days incubation by CCK-8 assay. The class given is functional, cell-based. The settings on record: RS4-11, 120 h. In outline:
as §1

The subject of experiment [4] is MV4-11. The experiment is described as follows: Anti-proliferative activity against human MV4-11 cells assessed as cell viability measured after 5 days incubation by CCK-8 assay. The class given is functional, cell-based. The settings on record: MV4-11, 120 h. In outline: as §1
The subject of experiment [5] is EOL1. The experiment is described as follows: Anti-proliferative activity against human EOL1 cells assessed as cell viability measured after 5 days incubation by CCK-8 assay. The class given is functional, cell-based. The following applies: EOL1, 120 h. An outline of the steps:
as §1

Experiment [6] has as its target T1, von Hippel-Lindau disease tumor suppressor/Histone-lysine N-methyltransferase EZH2 (Homo sapiens, UniProt Q15910+P40337). The experiment is described as follows: PROTAC activity at VHL/EZH2 degradation in hMLLr AML cell line EOL1 cells assessed as protein degradation at 0.1 to 1 uM measured after 24 hrs by Western blot analysis. The class given is cell-based. The settings on record: dose 0.1-1 µM. In outline: (§2)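 Cells were seeded at 0.5–2 million per well and treated for 24 h, or for the stated times at 300 nM in the time course. Lysis was in RIPA with protease inhibitors; ~10 μg protein was run on SDS-PAGE and blotted to PVDF. Detection used fluorescent immunoblotting for EZH2, EED and SUZ12, with β-actin as loading control. Blots are representative of two biological experiments.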

Experiment [7] concerns the target T1, von Hippel-Lindau disease tumor suppressor/Histone-lysine N-methyltransferase EZH2. The experiment is described as follows: PROTAC activity at VHL/EZH2 degradation in hMLLr AML cell line EOL1 cells assessed as protein degradation at 1 uM measured after 24 hrs by Western blot analysis. The class given is cell-based. In outline: as §2
In general terms: A western blot detects proteins with antibodies after separation by electrophoresis.

For experiment [8] the target is unchanged. The experiment is described as follows: PROTAC activity at VHL/EZH2 degradation in hMLLr AML cell line EOL1 cells assessed as protein degradation at 0.1 uM measured after 24 hrs by Western blot analysis. The class given is cell-based. An outline of the steps: as §2

T1 sequence (P40337 whole entry, looked up): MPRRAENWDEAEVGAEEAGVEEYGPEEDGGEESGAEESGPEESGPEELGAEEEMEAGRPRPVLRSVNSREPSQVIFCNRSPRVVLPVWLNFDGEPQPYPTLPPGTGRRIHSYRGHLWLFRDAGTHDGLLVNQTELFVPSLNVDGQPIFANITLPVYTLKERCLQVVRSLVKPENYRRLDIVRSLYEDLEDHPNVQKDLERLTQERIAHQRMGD
T1 sequence (Q15910 whole entry, looked up): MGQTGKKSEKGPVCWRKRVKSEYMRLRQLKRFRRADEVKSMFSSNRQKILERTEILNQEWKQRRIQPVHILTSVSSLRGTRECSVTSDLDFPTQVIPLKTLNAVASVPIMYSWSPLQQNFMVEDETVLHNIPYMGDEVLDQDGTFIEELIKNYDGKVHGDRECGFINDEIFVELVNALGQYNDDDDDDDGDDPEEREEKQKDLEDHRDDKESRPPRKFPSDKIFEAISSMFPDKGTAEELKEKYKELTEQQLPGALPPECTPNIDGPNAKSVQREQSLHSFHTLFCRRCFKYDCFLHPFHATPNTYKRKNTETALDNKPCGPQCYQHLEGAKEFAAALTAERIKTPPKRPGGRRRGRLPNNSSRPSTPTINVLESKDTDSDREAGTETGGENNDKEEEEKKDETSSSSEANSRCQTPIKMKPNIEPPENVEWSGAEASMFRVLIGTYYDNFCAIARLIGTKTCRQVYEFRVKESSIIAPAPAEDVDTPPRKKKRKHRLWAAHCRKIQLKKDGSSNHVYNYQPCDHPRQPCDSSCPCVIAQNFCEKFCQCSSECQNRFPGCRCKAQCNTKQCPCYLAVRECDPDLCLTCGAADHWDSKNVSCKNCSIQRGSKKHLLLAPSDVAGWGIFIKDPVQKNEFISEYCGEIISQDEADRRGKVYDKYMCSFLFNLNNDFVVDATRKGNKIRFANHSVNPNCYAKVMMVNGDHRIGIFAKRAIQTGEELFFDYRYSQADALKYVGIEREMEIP

As usually defined, the IC50 is the concentration at which inhibition is half-maximal. Consider `CCN(c1cc(-c2ccc(CN3CCOCC3)cc2)cc(C(=O)NCc2c(C)cc(C)[nH]c2=O)c1C)C1CCOCC1` [TAZEMETOSTAT], for which the IC50 was over 2500 nM in experiment [1] and over 10000 nM in experiment [2]. Regarding `CCN(c1cc(-c2ccc(CN3CCN(CCCCCCCOc4cccc5c4C(=O)N(C4CCC(=O)NC4=O)C5=O)CC3)cc2)cc(C(=O)NCc2c(C)cc(C)[nH]c2=O)c1C)C1CCOCC1` (stereo unspecified), the values for the IC50 in experiment [3], in experiment [4] and in experiment [5] were 5000 nM, 5500 nM and 3700 nM, respectively. Regarding `CCN(c1cc(-c2ccc(CN3CCN(C(=O)CCCCCCCC(=O)N[C@H](C(=O)N4C[C@H](O)C[C@H]4C(=O)NCc4ccc(-c5scnc5C)cc4)C(C)(C)C)CC3)cc2)cc(C(=O)NCc2c(C)cc(C)[nH]c2=O)c1C)C1CCOCC1`, the figures for the IC50 in experiment [3], in experiment [4] and in experiment [5] were 1400 nM, 1000 nM and 420 nM, respectively. Take `CCN(c1cc(-c2ccc(OCCCOCC(=O)N[C@H](C(=O)N3C[C@H](O)C[C@H]3C(=O)NCc3ccc(-c4scnc4C)cc3)C(C)(C)C)cc2)cc(C(=O)NCc2c(C)cc(C)[nH]c2=O)c1C)C1CCOCC1`: the IC50 in experiment [3] is 4070 nM; in experiment [4], over 10000 nM; in experiment [5] it was 5400 nM. With `CCN(c1cc(-c2ccc(CN3CCN(CCC(=O)NCCCCCCC(=O)N[C@H](C(=O)N4C[C@H](O)C[C@H]4C(=O)NCc4ccc(-c5scnc5C)cc4)C(C)(C)C)CC3)cc2)cc(C(=O)NCc2c(C)cc(C)[nH]c2=O)c1C)C1CCOCC1`, in experiment [6], the result was inactive. For `CCN(c1cc(-c2ccc(CN3CCN(CCC(=O)NCCCCCC(=O)N[C@H](C(=O)N4C[C@H](O)C[C@H]4C(=O)NCc4ccc(-c5scnc5C)cc4)C(C)(C)C)CC3)cc2)cc(C(=O)NCc2c(C)cc(C)[nH]c2=O)c1C)C1CCOCC1`, the outcome in experiment [6] was inactive. Same read-out and setting: to `CCN(c1cc(-c2ccc(CN3CCN(CCC(=O)NCCCCCCCC(=O)N[C@H](C(=O)N4C[C@H](O)C[C@H]4C(=O)NCc4ccc(-c5scnc5C)cc4)C(C)(C)C)CC3)cc2)cc(C(=O)NCc2c(C)cc(C)[nH]c2=O)c1C)C1CCOCC1` belongs “Active”. With `CCN(c1cc(-c2ccc(CN3CCN(CCC(=O)NCCCCCCCCCC(=O)N[C@H](C(=O)N4C[C@H](O)C[C@H]4C(=O)NCc4ccc(-c5scnc5C)cc4)C(C)(C)C)CC3)cc2)cc(C(=O)NCc2c(C)cc(C)[nH]c2=O)c1C)C1CCOCC1`, the outcome in experiment [7] was Active. The Activity in experiment [8] is 100%. On to `CCN(c1cc(-c2ccc(CN3CCN(CCC(=O)NCCCCCCCCC(=O)N[C@H](C(=O)N4C[C@H](O)C[C@H]4C(=O)NCc4ccc(-c5scnc5C)cc4)C(C)(C)C)CC3)cc2)cc(C(=O)NCc2c(C)cc(C)[nH]c2=O)c1C)C1CCOCC1`, for which the outcome in experiment [6] was Active. For the compound `Cc1cc(C)c(CNC(=O)c2cc(-c3ccc(N4CCN(CCCCCCCCCc5cn(CCOCCOCCOCCOCCOCCOCCNc6cccc7c6C(=O)N(C6CCC(=O)NC6=O)C7=O)nn5)CC4)nc3)cc3c2cnn3C(C)C)c(=O)[nH]1` (stereo unspecified), the IC50 was 650 nM in experiment [3], 460 nM in experiment [4] and 1000 nM in experiment [5]. Regarding `CCN(c1cc(-c2ccc(CN3CCN(CCC(=O)NCCCCC(=O)N[C@H](C(=O)N4C[C@H](O)C[C@H]4C(=O)NCc4ccc(-c5scnc5C)cc4)C(C)(C)C)CC3)cc2)cc(C(=O)NCc2c(C)cc(C)[nH]c2=O)c1C)C1CCOCC1`, the result in experiment [6] was inactive.
